# Source: ChEMBL document CHEMBL1133753, “6-N-Acyltriciribine analogues: structure-activity relationship between acyl carbon chain length and activity against HIV-1” (J Med Chem, 2000)
# What was measured:
# [1] = Antiviral activity against HSV-1 was determined using BSC-1 cells by an enzyme-linked immunosorbent assay (ELISA); assay type: functional, cell-based; settings: Cercopithecidae
# [2] = tested on: CEM-SS; assay: Visual cytotoxicity was scored on CEM-SS cells; assay type: functional, cell-based; settings: Homo sapiens
# [3] = tested on: HFF; assay: Visual cytotoxicity was scored on uninfected HFF cells; assay type: functional, cell-based; settings: Homo sapiens
# [4] = tested on: HFF; assay: Antiviral activity against HCMV was determined by plaque reduction assay using HFF cells; assay type: functional, cell-based; settings: Homo sapiens
# [5] = (§1) Cytotoxicity measured as Inhibition of KB cell growth was assessed.; assay type: functional, cell-based; settings: Homo sapiens
# [6] = species on record: Homo sapiens; assay: Intracellular phosphorylation (100 uM) in uninfected AA2 cells was studied, after 5 hrs of Incubation.; assay type: functional, cell-based
# Outline: (§2)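 Uninfected cells grown in suspension with compound at the stated extracellular concentration for 5 or 24 h. Cells pelleted and washed in cold Puck's saline with glucose. Nucleotides extracted with 0.6 N TCA on ice, neutralized with freon/0.5 M triethylamine, then separated by reverse-phase C18 HPLC (formic acid pH 2.5 to 50% methanol gradient), UV 254/290 nm; peaks identified by electrospray MS in a separate run. TCN-P quantified against standards and converted to μM using 1.9 pL/cell.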
# [7] = tested on: CEM-SS; assay: Intracellular phosphorylation (10 uM) in uninfected CEM-SS cells was studied after 24 hrs of Incubation.; assay type: functional, cell-based; settings: Homo sapiens; outline: as §2
# [8] = tested on: CEM-SS; assay: Intracellular phosphorylation (100 uM) studied, after 5 hrs of Incubation.; assay type: functional, cell-based; settings: Homo sapiens; outline: as §2
# [9] = tested on: CEM-SS; assay: Intracellular phosphorylation (100 uM) in uninfected CEM-SS cells was studied after 24 hrs of Incubation.; assay type: functional, cell-based; settings: Homo sapiens; outline: as §2
# [10] = as §1; assay type: cell-based; settings: Homo sapiens
# Outline: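 KB cells plated at 5000/well and incubated overnight at 37 °C. Compound added in triplicate at eight concentrations, then 48 h at 37 °C in CO₂ (two population doublings). Cells fixed with 95% ethanol, stained with 0.1% crystal violet, dye eluted with acidified ethanol and read at 570 nm. IC50 taken from linear regression of % inhibition vs log concentration.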
# [11] = Antiviral activity was evaluated by RT (reverse transcriptase) activity in cells acutely infected with HIV-1
# [12] = tested on: CEM-SS; assay: Intracellular phosphorylation (10 uM) in uninfected CEM-SS cells was studied; assay type: functional, cell-based; settings: Homo sapiens; outline: as §2
IC50 [1] [µM],IC50 [11] [µM],Compound,IC50 [2] [µM],IC50 [3] [µM],IC50 [4] [µM],IC50 [5] [µM],Concentration [6] [µM],Concentration [7] [µM],Concentration [8] [µM],Concentration [9] [µM],IC50 [10] [µM],Concentration [12] [µM]
> 100,,CN1N=C(NC(=O)C(C)(C)C)c2cn(C3O[C@H](CO)[C@@H](O)[C@H]3O)c3ncnc1c23 (some centres undefined),> 100,> 100,> 100,> 100,,,,,,
> 100,,CCCCCCC(=O)NC1=NN(C)c2ncnc3c2c1cn3C1O[C@H](CO)[C@@H](O)[C@H]1O (some centres undefined),32,32,11,30,48,225,850,,,
> 100,,CCCCCC(=O)NC1=NN(C)c2ncnc3c2c1cn3C1O[C@H](CO)[C@@H](O)[C@H]1O (some centres undefined),45,100,8.8,40,,,,,,
> 100,,CC(C)C(=O)NC1=NN(C)c2ncnc3c2c1cn3C1O[C@H](CO)[C@@H](O)[C@H]1O (some centres undefined),> 100,> 100,> 100,> 100,,,,,,
> 100,,CCCC(=O)NC1=NN(C)c2ncnc3c2c1cn3C1O[C@H](CO)[C@@H](O)[C@H]1O (some centres undefined),> 100,100,10,100,,,,,,
> 100,,CCCCC(=O)NC1=NN(C)c2ncnc3c2c1cn3C1O[C@H](CO)[C@@H](O)[C@H]1O (some centres undefined),32,> 100,0.45,30,,,,710,,
> 100,,CN1N=C(NC(=O)c2ccccc2)c2cn(C3O[C@H](CO)[C@@H](O)[C@H]3O)c3ncnc1c23 (some centres undefined),> 100,> 100,> 100,> 100,,,,,,
> 100,,CC(=O)NC1=NN(C)c2ncnc3c2c1cn3C1O[C@H](CO)[C@@H](O)[C@H]1O (some centres undefined),> 100,> 100,> 100,> 100,,,,,,
> 100,,CCCCCCCCCC(=O)NC1=NN(C)c2ncnc3c2c1cn3C1O[C@H](CO)[C@@H](O)[C@H]1O (some centres undefined),32,21,12,40,,,,,,
> 100,,CCC(=O)NC1=NN(C)c2ncnc3c2c1cn3C1O[C@H](CO)[C@@H](O)[C@H]1O (some centres undefined),> 100,100,40,,,,,,> 100,
20,0.04,CN1N=C(N)c2cn([C@@H]3O[C@H](COP(=O)(O)O)[C@@H](O)[C@H]3O)c3ncnc1c23 [TRICIRIBINE PHOSPHATE],> 1,,,10,,,,,,
45,,CCCCCCCCCCCC(=O)NC1=NN(C)c2ncnc3c2c1cn3C1O[C@H](CO)[C@@H](O)[C@H]1O (some centres undefined),32,21,12,75,,,,,,
> 100,,CCCCCCCCC(=O)NC1=NN(C)c2ncnc3c2c1cn3C1O[C@H](CO)[C@@H](O)[C@H]1O (some centres undefined),32,21,12,65,,,,,,243
> 100,,CCCCCCCC(=O)NC1=NN(C)c2ncnc3c2c1cn3C1O[C@H](CO)[C@@H](O)[C@H]1O (some centres undefined),32,21,12,40,,,,,,
